In PubChem BioAssay AID821 (SRMLSC, 2007):
Activity calls are given as the source filed them.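 The calls were made as follows: active = compounds whose fitted half-maximal concentration for reducing fibroblast viability is 100 µM or lower; inactive = the rest.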

System: LL 47 lung fibroblast viability, ATP luminescence
Assay: LL 47 lung fibroblast growth inhibition, concentration-response, selectivity test for endothelial growth inhibitor program, cellular, luminescent ATP readout (AID 821)
In short: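 Test system: human lung fibroblasts, LL 47 line / Amount: 1,150 cells/well / Schedule: 72 h compound treatment at 37 °C after overnight attachment / Technique: CellTiter-Glo luminescence readout of viable cells / Measure: percent viability relative to untreated wells, EC50 via 4-parameter fit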

Going from `CN=C1c2cc3cc(OC)ccc3n2CCN1Cc1ccccc1` to `COc1ccc(NC(=O)/C(Cl)=C(/Cl)S(=O)(=O)Cc2ccccc2)cn1`, the EC50 falls from 18.1 µM to 6.19 µM (2.9-fold). The second is the more potent here.

Compared with `Cc1nc(S(=O)(=O)N(C)c2ccccc2)c(C#N)c(C)c1Cl`, `O=c1c(Cl)c(NCCCO)cnn1-c1nc2ccccc2[nH]1` is 3-fold lower in EC50: 18.7 µM for the first, 6.3 µM for the second. The second is the more potent here.

`O=C(NNC(=O)c1ccc([N+](=O)[O-])o1)c1ccccc1` and `COc1ccc(C(=O)Nc2ccccc2C(=O)N(Cc2ccco2)C(C(N)=O)C(C)C)cc1` (centres undefined) are within 1.5-fold of each other in EC50: 11.7 µM for the first, 17.4 µM for the second.

Compared with `Oc1c(I)cc(Cl)c2cccnc12`, `c1ccc2c(c1)oc1c(Nc3ccc(CN4CCOCC4)cc3)ncnc12` is 1.5-fold higher in EC50: 11.4 µM for the first, 17.2 µM for the second. The first is the more potent here.

`Oc1ccc(Cl)cc1-c1cc(-c2ccco2)[nH]n1` was tested, and the EC50 was > 10 µM (inactive).
